The data set in a line: Toxicity liver stage against HepG2, at 10uM. The data set is classed as cell-based. The arrangement: test concentration 10 uM, cell line HepG2-A16-CD81EGFP. The following applies: human, HepG2-A16-CD81EGFP cells; read-out: INHIBITION
The gist of the method: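 Uninfected HepG2-A16-CD81EGFP cells, 3 × 10^3 per well, 1536-well, plated on prespotted compound at 10 μM final, parasite-free screening media added to match infected plates; puromycin 10 μM positive, DMSO 0.5% negative; run in parallel with 48 h PbLuc assay at 37 °C, 5% CO2; viability by CellTiter-Glo luminescence, normalized to controls.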
In the case of `Cc1ccnc(NCc2cn3nc(C)sc3n2)n1`, the cytotoxicity at 10 µM was -0.449%.
The figure for `O=C(NCc1ccccn1)[C@@H]1COC[C@H]2CNC[C@H]21` is 11.2%.
The result for `COc1ccccc1C(=O)N1CCCC1Cn1cc(C)cn1` (stereo unspecified) reads -6.49%; that for `Cc1ccc(-c2ccnc(NC(C)c3ncc[nH]3)n2)c(C)n1` (stereo unspecified), 3.29%.
The result for `CC(C)CN1C[C@H]2CCN(C(=O)C3CCCO3)CC[C@H]2S1(=O)=O` (stereo partly specified) reads 19.3%; that for `CCOc1ccc2ccccc2c1CNCC1CCNCC1`, -9.67%.
Take `Cc1cc2nc(SCC(=O)NC(C)C)n(Cc3ccco3)c(O)c-2n1`: the cytotoxicity at 10 µM was determined as 10.5%.
The result for `Cc1nnc(NCC(c2ccco2)N(C)C)c(C#N)c1C` (stereo unspecified) reads -3.01%; that for `CC(C)N(Cc1ccc(Cl)c(Cl)c1)C(=O)CCn1cncn1`, 6.63%; that for `COc1ccc(CN2C[C@H](O)C[C@H]2c2nc(-c3ccccc3)no2)cc1`, 0.223%.
Consider `CCc1cnc(N2CC[C@H]3[C@H]2CC(=O)N3c2cccnc2)nc1`, for which the cytotoxicity at 10 µM was -9.62%.
Take `Cc1noc(C)c1CN1C[C@H](OCC2CC2)[C@H]2OCCC[C@H]21`: the cytotoxicity at 10 µM is -14.9%.
The result for `Cc1nc(CN(C)C2CCN(Cc3sc(C)nc3C)C2)no1` (stereo unspecified) reads -8.99%; that for `Cc1cc(C(=O)N2C[C@@H]3CC[C@H]2CN(C)C3)ccc1Cl`, -8.23%; that for `Cc1ccnc(CC(C)N(C)c2cc(CN)nc(C)n2)c1` (stereo unspecified), -48.9%.
The figure for `CN(Cc1ncc[nH]1)c1nc(-c2ccccn2)nc2c1CCNCC2` is -0.796%; for `CNC(=O)C1CN(C)CCN1c1nc(C)cc(C)n1` (stereo unspecified) it is 15.3%; for `CN(Cc1ccc(Cl)s1)C(=O)c1ccccc1OCC(N)=O` it is -9.2%.
As for `Cc1cc(CN2CCC(CNS(=O)(=O)c3ccccc3F)CC2)c(C)o1`, the cytotoxicity at 10 µM was 5.48%.
The result for `CCOCC1CN(C(=O)c2cnccn2)Cc2cnn(CC3CC3)c21` (stereo unspecified) reads -69.6%; that for `Cc1ccccc1CN1CCNC(=O)C1CC(=O)NCC1CCCCC1` (stereo unspecified), -8.77%; that for `O=S(=O)(C1CC1)N1CCOCC2(CN(c3ncccn3)CCO2)C1` (stereo unspecified), 6.37%.
For `Cc1c(C(=O)NCCC2CN(C)CCO2)n(C)c2c(C)cccc12` (stereo unspecified), the cytotoxicity at 10 µM was -3.83%.
On to `Cc1nc(CN(C)Cc2cnc(N3CCOCC3)s2)no1`, for which the cytotoxicity at 10 µM is 1.87%.
With `NC(=O)NC(=O)Cn1ccc2sccc2c1=O`, the cytotoxicity at 10 µM was 0.354%.
The result for `CCc1noc(CN2CCN(C(=O)COC)CC2)n1` reads -8.09%; that for `CCCOCC1CCN(C(=O)Cn2cccc(OC)c2=O)C1` (stereo unspecified), 5.88%.
As for `O=C(c1ccoc1)N1Cc2cnn(CC3CC3)c2C(COCC2CC2)C1` (stereo unspecified), the cytotoxicity at 10 µM was -6.98%.
Turning to `CC1CCN(C(=O)C2(Cc3cc(C4CCOC4)no3)CCNCC2)CC1` (stereo unspecified), the cytotoxicity at 10 µM is -3.04%.
With `Cc1nc(NC(=O)c2c3c(nn2C2CCS(=O)(=O)C2)CCC3)sc1C` (stereo unspecified), the cytotoxicity at 10 µM is -4.57%.
The result for `CCOC(=O)C1CCN(Cc2csc(C(C)(C)C)n2)CC1` reads -4.46%.
As for `CN(CCN1CCCCCC1)C(=O)c1cc(CN2CCC(O)CC2)on1`, the cytotoxicity at 10 µM is -17.5%.
The result for `FC(F)(F)c1cc(NCCn2ncnn2)nc(-c2cccnc2)n1` reads 18.9%; that for `O=C1C[C@H]2[C@H](CCN2C(=O)c2cc[nH]n2)N1Cc1cccnc1`, 3.03%.
`Cn1ccnc1CN1CCN(CC(=O)NCC(F)(F)F)CC1`: the cytotoxicity at 10 µM was -10%.
As for `COCCNC(=O)CCc1c(C)nn(-c2nc(C)c(C)c(=O)[nH]2)c1C`, the cytotoxicity at 10 µM was 11.1%.
The result for `CCCN1CCCn2c(nc(CNC(=O)N3CCCC3)cc2=O)C1` reads 12.1%; that for `O=C(CCN1C(=O)CCC1=O)Nc1ccc(OCC(F)(F)F)nc1`, -13.4%; that for `Cn1cccc1C(=O)N1CCCC(Cn2cc(CO)nn2)C1` (stereo unspecified), 1.85%.
For `Cc1nccnc1N1CCC2(CCCN(C3CCOCC3)C2=O)C1` (stereo unspecified), the cytotoxicity at 10 µM was -8.8%.
With `Cc1cc(C(=O)NCCSC2CCCC2)no1`, the cytotoxicity at 10 µM is -2.21%.
Regarding `CCOCC(O)CN1CCN(C(=O)c2cccc3[nH]ncc23)CC1` (stereo unspecified), the cytotoxicity at 10 µM was -12.8%.
In the case of `c1cc(COC[C@@H]2CCC[C@@]23CNCCO3)ccn1`, the cytotoxicity at 10 µM came to 1.26%.
The figure for `c1csc(-c2noc(C3CNC3)n2)c1` is -5.39%; for `O=C(CN1CCS(=O)(=O)CC1)NC1CCCCc2ccccc21` (stereo unspecified) it is 7.28%.
The result for `O=C(Cn1cc(C(=O)O)ccc1=O)Nc1ccc(F)cc1Cl` reads 0.381%; that for `CCOc1nnc(CN2CCN(CCOC)CC2)s1`, -12.1%.
The result for `O=C(O)c1ccc2c(c1)C1(CCCCC1)CN2C(=O)c1ccnnc1` reads 3.59%; that for `Cc1nnc([C@@H]2C[C@H]3CN(C(=O)c4sccc4C)C[C@H]3O2)[nH]1`, 16%; that for `COc1ccc(CNC[C@H]2Cn3ccnc3CO2)cn1`, 8.73%.
Take `Cc1cc(C)n(CC2CCN(CC(O)COc3ccccc3)CC2)n1` (stereo unspecified): the cytotoxicity at 10 µM is -5.58%.
As for `CC1CN(C)CCN1C(=O)c1cnn(-c2cccc(Cl)c2)c1` (stereo unspecified), the cytotoxicity at 10 µM was -8.68%.
`Cc1cc(SC(C)(C)C)ccc1NC(C)C(=O)NC(N)=O` (stereo unspecified): the cytotoxicity at 10 µM was -5.36%.
The figure for `Cc1cc(Cn2c(=O)c3c(C(F)(F)F)cc(C)nc3n2C)on1` is -0.976%; for `CNc1cc(CCNC(=O)CC(C)C)nc(-c2ccccn2)n1` it is 1.26%.
The result for `CN(Cc1cccnc1)C1CCCN(Cc2noc(C3CC3)n2)C1` (stereo unspecified) reads -4.95%; that for `CC(C)(C)CC(=O)N1CC[C@@H]2[C@H](CC1)N(S(C)(=O)=O)CCS2(=O)=O`, -8.68%.
For the compound `CC(C)c1nc(CN2CCCC2c2cnn(C)c2)cs1` (stereo unspecified), the cytotoxicity at 10 µM came out at 0.0791%.
`CC(C)(C)c1nc(CC(=O)NCCC(=O)Nc2ccncc2)cs1`: the cytotoxicity at 10 µM is 12.8%.
The result for `Cn1c(CN2CCOCC2)cc(=O)c(O)c1CN1CCOCC1` reads -5.61%; that for `COC1CCN(S(=O)(=O)N2CCC3(CCCNC3=O)C2)CC1` (stereo unspecified), 1.1%.
As for `CC(C)c1n[nH]c(C2CN(CCc3cccs3)CCO2)n1` (stereo unspecified), the cytotoxicity at 10 µM is -4.57%.
For `CCN(CC1CCOC1)C(=O)c1cc(OC)c2c(c1)OCCO2` (stereo unspecified), the cytotoxicity at 10 µM is -7.35%.
The figure for `O=C(Nc1ccncc1)C1=NN(c2ccccc2)C(=O)CN1` is 2.76%.
The result for `O=C(COc1ccccc1N1CCCC1)N1CCN[C@H]2CS(=O)(=O)C[C@H]21` reads -0.687%.
The figure for `COCCN1CCN(S(C)(=O)=O)Cc2ccc(C)nc21` is -5.06%; for `Cc1[nH]/c(=N\C(=O)c2csc(NC3CCCC3)n2)sc1C` it is 38.8%.
In the case of `CNc1cc(C)nc(C2COCCN2CCc2ccc(F)cc2)n1` (stereo unspecified), the cytotoxicity at 10 µM is 3.68%.
The result for `O=C(NCC1CC1)C1CN(Cc2cccs2)Cc2ccnn2C1` (stereo unspecified) reads -3.94%; that for `Cc1cc2[nH]cc(C(=O)N3CCCCC3c3ccc(F)cc3)c(=O)n2n1` (stereo unspecified), 4.19%.
As for `CC[C@H]1CN(C(=O)C2CC2)CC[C@H]1CC(=O)NCCN1CCOCC1`, the cytotoxicity at 10 µM is -7.3%.
The figure for `COCCn1cc(CC(=O)Nc2cc(C)n(C)n2)c2ccccc21` is -1.96%; for `COc1ccccc1N1CCN(C(=O)CCc2nncn2C)C(C)C1` (stereo unspecified) it is 16%.
The result for `CNC(=O)N1CCCCC1c1nnc2n1CCCC2` (stereo unspecified) reads -6.1%; that for `Cc1nn(C)c2cnn(Cc3ccc(C(=O)NC4CC4)o3)c12`, 9.43%.
The result for `NC(=O)c1ccc(N2CCCCC2)c(NC(=O)c2cc(F)ccc2F)c1` reads 7.57%.
As to `Cc1noc(C)c1CNC(=O)N1CCC(C(O)c2ccccc2)CC1` (stereo unspecified), the cytotoxicity at 10 µM was -9.41%.
Take `CCc1cccc(NC(=O)CNc2ccccc2OCCC(=O)OC)c1`: the cytotoxicity at 10 µM came to 7.53%.
Regarding `CC(=O)N1CCC(C(=O)N2CCC2c2nc(-c3ccc(C)s3)no2)CC1` (stereo unspecified), the cytotoxicity at 10 µM stood at 3.15%.
For the compound `COCc1ccccc1CNC(=O)CN1CCCC1c1noc(C)n1` (stereo unspecified), the cytotoxicity at 10 µM was 1.13%.
Regarding `O=C(NCCn1ccc(-c2ccccn2)n1)C1CCC1`, the cytotoxicity at 10 µM amounted to 4.23%.
The result for `CN(C)C1COC2(CCN(C(=O)c3cccnc3)CC2)C1` (stereo unspecified) reads 3.53%; that for `Cc1cc(NC(=O)NC(C)CO)ccc1OCC(F)(F)F` (stereo unspecified), 5.2%.
The result for `CCN1CCN(CC(O)c2cc(Cl)ccc2Cl)CC1` (stereo unspecified) reads 0.388%.
In the case of `CC(Nc1cccc(Oc2ccc(C#N)cn2)c1)C(=O)NC1CC1` (stereo unspecified), the cytotoxicity at 10 µM is 12.8%.
The result for `Fc1ccc(CNCCn2cccn2)cc1F` reads -8.01%; that for `COc1cccc(-c2n[nH]cc2CNC2CCN(C(C)C)CC2)c1`, 0.353%; that for `Cc1nccn1-c1nccnc1C1CCN(Cc2ccc(F)cc2)CC1`, -5.43%.
As to `O=C(NCC1CCCCC1)c1nnn(-c2ccc(Br)cc2)n1`, the cytotoxicity at 10 µM was -0.895%.
`CCOCC1CN(c2ncc(F)cn2)Cc2cn(CC)nc21` (stereo unspecified): the cytotoxicity at 10 µM amounted to 8.31%.
The result for `COc1ccc(-c2ncc(-c3nccn3CCN(C)C)cn2)cc1` reads 1.44%.
The figure for `CNC(=O)c1cc(NC(=O)Nc2cnn(CC(C)C)c2)ccc1F` is -3.79%.
The result for `O=C(NCc1ccccc1CN1CCC(O)CC1)Nc1cccnc1` reads -8.8%; that for `CCN1CCCC1CN(CCN(C)C)S(=O)(=O)c1ccc(C#N)cc1` (stereo unspecified), -28.3%; that for `Cc1nc2c(N3CCN(Cc4ccccc4)CC3)nc(N)nc2n1C`, 5.61%.
On to `Cn1ccnc1CN1CCCC(CCc2ccc(F)c(F)c2)C1` (stereo unspecified), for which the cytotoxicity at 10 µM was -6.9%.

The values above are taken from ChEMBL document CHEMBL4513216, “Probing the Open Global Health Chemical Diversity Library for Multistage-Active Starting Points for Next-Generation Antimalarials” (ACS Infect Dis, 2020).
